proCasp3 act: activators of human procaspase-3. recombinant procaspase-3 D3A, Ac-DEVD-pNA absorbance 405 nm. activation, % at 8.5 µM. 330,000 compounds, 0.11% hits;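 active means activation above the mean of all tested compounds plus 3 SD, cut at about 21% in these data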;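 further: 0% = DMSO alone and 100% = DMSO wells spiked with extra 5 µM PC-3 D3A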
Target sequence (P42574 whole entry D9A/D28A/D175A): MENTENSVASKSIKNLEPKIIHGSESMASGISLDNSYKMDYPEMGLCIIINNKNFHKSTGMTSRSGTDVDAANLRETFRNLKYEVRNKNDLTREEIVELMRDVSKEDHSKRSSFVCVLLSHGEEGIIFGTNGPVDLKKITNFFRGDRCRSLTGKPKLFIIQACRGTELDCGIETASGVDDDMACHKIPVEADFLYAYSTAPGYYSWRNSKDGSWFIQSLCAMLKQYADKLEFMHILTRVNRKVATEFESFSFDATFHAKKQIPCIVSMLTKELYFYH
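assay system = Procaspase-3 D3A mutant | signal = absorbance at 405 nm, 0 and 120 min | times = 1 h preincubation plus 2 h reaction at 25 °C | repeats = single replicate | read-out = % activation between DMSO and enzyme-spiked controls | medium = Zinc-free HEPES saline buffer with Triton X-100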
A1 inh: inhibitors of the anti-apoptotic protein A1, read as caspase activation. MEF A1-2A-BIM cells, Caspase-Glo 3/7 luminescence, 3 h; percent of clofoctol response, vehicle zero. caspase activation, % (concentration not given with the values). AID 2462. 330,000 compounds, 0.066% hits;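 active means over half of replicate activation scores above 10%, or exactly half above 10 with the replicate mean above 10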
MsrA inhibitor: inhibitors of bovine MsrA | purified bovine MsrA, absorbance read-out | inhibition, % at 15.5 µM | 360,000 compounds, 0.75% hits | AID 651718; in the data active means inhibition above about 4.5%;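 further: 0% = vehicle wells with enzyme and 100% = reference inhibitor wells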
MsrA act: bovine methionine sulfoxide reductase A activation | AID 602163 | activation, % at 10.6 µM | purified bovine MsrA, absorbance read-out | 360,000 compounds, 0.3% hits; in the data active means activation above about 7.5%;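 further: 0% = vehicle and 100% = reference activator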
proCasp7 act: activates human procaspase-7, counter-screen for procaspase-3 activators; P55210; recombinant procaspase-7, Ac-DEVD-pNA absorbance 405 nm; D23A/D198A/D206A triple mutant, cannot self-cleave; scale: DMSO 0, 5 µM enzyme 100; activation, % at 8.5 µM; 330,000 compounds, 0.093% hits; AID 463210;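 active means percent activation above the screen-wide mean plus 3 SD, cut at about 25% in these data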
Target sequence (P55210 whole entry D23A/D198A/D206A): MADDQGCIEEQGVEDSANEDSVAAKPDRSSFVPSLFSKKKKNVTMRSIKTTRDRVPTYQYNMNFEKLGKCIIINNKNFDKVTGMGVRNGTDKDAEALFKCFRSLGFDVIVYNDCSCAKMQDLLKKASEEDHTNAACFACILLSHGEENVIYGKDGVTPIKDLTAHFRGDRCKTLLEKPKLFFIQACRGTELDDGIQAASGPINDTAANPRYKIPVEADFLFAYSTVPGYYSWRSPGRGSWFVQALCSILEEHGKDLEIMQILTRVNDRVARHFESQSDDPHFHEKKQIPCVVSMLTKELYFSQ
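Assay system: Uncleavable procaspase-7 mutant enzyme | Input: 2 µM procaspase-7 mutant as dispensed | Timing: 1 h compound preincubation, 2 h substrate cleavage, 25 °C | Repeats: One well per compound | Control set: DMSO wells as 0%, DMSO with 5 µM added PC-7 as 100% | Technique: Epi-absorbance of released pNA at 405 nm, two timepoints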
MsrA act confirm: confirmation of bovine methionine sulfoxide reductase A activators | purified bovine MsrA, absorbance read-out | activation, % at 10.6 µM | 1,000 compounds, 12% hits | shares compounds with MsrA act; in the data active means activation above about 4%;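 further: enzyme coupled to thioredoxin and thioredoxin reductase with NADPH; 0% = vehicle wells and 100% = reference activator wells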
* marks the source's active call; other numbers are inactive results; x = no result shown; ! = a repeat was not active. Shown are actives, neighbours in structure and some others; about 1.2% of the full set was active somewhere.

SMILES | proCasp3 act | A1 inh | MsrA inhibitor | MsrA act | proCasp7 act | MsrA act confirm
COC(=O)[C@@H](N[C@H](/C=C/c1ccccc1)[C@@H](O)Cc1ccccc1)C(C)C | x | x | -0.4 | x | x | x
CCc1c(-c2cccc(F)c2)ncn1CCc1ccccc1OC | x | x | -0.2 | x | x | x
CCS(=O)(=O)Nc1cccc(-c2cn3c(n2)SCC3)c1 | 9.6 | 0.5 | -1.0 | 7.7* | 3.3 | 1.2
CCN(CC)CCn1c2c(c(SCC(=O)Nc3nc4ccc(C)cc4s3)nc1=O)CCC2 | 4.1 | 0.6 | 0.2 | 7.9* | 2.3 | -0.7
CCN(CC)CCCNC(=O)c1csc(Nc2cccc3ccccc23)n1 | -4.3 | -0.1 | -0.6 | 8.1* | -8.8 | -1.9
COc1ccc(CN(Cc2cccnc2)S(=O)(=O)c2ccc(-n3cnnn3)c(OC)c2)cc1 | 2.0 | 0.2 | -0.9 | 8.1* | -0.8 | -1.1
N#CCCN(Cc1cccnc1)C(=O)Nc1ccc(Cl)c(Cl)c1 | -0.7 | -0.3 | 1.4 | 9.1* | 6.8 | -2.2
O=c1c2cc(F)ccc2sn1-c1ccc(F)cc1 | -25.3 | -13.5 | x | 7.3 | -32.9 | x
CCOc1ccc(NS(=O)(=O)c2ccc3[nH]c(=O)c(=O)[nH]c3c2)cc1 | 4.6 | -1.3 | 1.2 | -4.3 | -0.2 | x
COc1cccc(NC(=O)COC(=O)CCn2c(C)csc2=O)c1 | -2.4 | -0.1 | -0.6 | 9.2* | 2.6 | -1.5
O=C(NC1CC1)c1ccc(NS(=O)(=O)c2ccc(F)cc2)cc1 | 2.7 | 0.5 | 0.1 | 10.6* | 0.9 | -1.4
Cc1cccc(C)c1NC(=O)CN(C)C(=O)CCc1nc2sc3c(c2c(=O)[nH]1)CCCC3 | 10.5 | -1.0 | -1.2 | 8.8* | 7.3 | -1.6
N#Cc1ccc2nc(-c3ccc(CN4CCC(c5nc6ccccc6[nH]5)CC4)cc3)c(-c3ccccc3)nc2c1 | x | x | 0.2 | x | x | x
COc1ccc(N=Cc2c(O)c3ccccc3oc2=O)cc1 | 8.9 | -1.4 | 1.4 | -4.5 | 11.5 | x
COc1ccc(C(C)=O)cc1CN1C(=O)C(C)N(c2ccc(C)cc2)C1=O (configuration not stated) | 9.4 | 0.7 | 1.2 | 9.0* | 1.8 | -2.5
O=Nc1c(O)c2ccccc2c2ccccc12 | 3.3 | -0.2 | -0.1 | 20.4* | -7.0 | 13.3*
O=C1/C(=C/c2ccc(O)cc2)SC(=S)N1CC1CCCO1 (configuration not stated) | -10.4 | -0.5 | 2.4 | 10.5* | -12.7 | -0.8
Cc1ccc(Nc2n[nH]c(=S)s2)cc1C | x | x | 0.8 | 7.8* | x | 0.7
O=c1c2ccc([N+](=O)[O-])cc2ncn1CCOc1cccc(Br)c1 | 2.1 | 1.0 | 0.0 | 7.8* | -2.5 | -2.1
CN(C)C(CNC(=S)Nc1ccccc1Cl)c1cccnc1 (configuration not stated) | -3.1 | 0.4 | -0.8 | 7.9* | -5.2 | -1.1
O=C1Nc2c(Cl)cc(Cl)cc2C1=O | x | x | 0.1 | 11.1* | x | 7.0*
COc1ccc(CNC(=O)C2CCN(S(=O)(=O)c3ccc4c(c3)CC(C)N4C(C)=O)CC2)cc1 (configuration not stated) | 5.2 | -0.1 | 0.3 | -4.0 | 6.4 | x
c1ccc2[nH]c3cc4ncnc4cc3nc2c1 | 0.1 | -1.2 | 0.4 | 18.2* | -19.1 | 14.8*
CCCCN(C(=O)c1cc(Cl)nc2ccccc12)c1c(N)n(Cc2ccccc2)c(=O)[nH]c1=O | 4.4 | 0.0 | 0.3 | 11.5* | 1.4 | 0.4
Cn1c(=O)n(CC(=O)O)c(=O)c2c1nc1n2CCS1 | 3.1 | 0.1 | -0.9 | 8.5*! | 4.4 | -0.7
SMILES | proCasp3 act | A1 inh | MsrA inhibitor | MsrA act | proCasp7 act | MsrA act confirm
Cc1cccc2c1N(CCOc1ccccc1Cl)C(=O)C2=O | 7.1 | 1.4 | -1.4 | 8.0* | -3.4 | -0.8
C=CCN=C1NC(c2ccccc2C(F)(F)F)C(C(=O)OC)=C(C)N1Cc1ccccc1C(F)(F)F (configuration not stated) | x | x | 0.0 | x | x | x
Cc1csc(N(C(=O)c2cccc(S(=O)(=O)N3CCCC3)c2)c2ccccc2)n1 | -0.5 | -0.3 | 0.2 | 14.7* | 6.8 | -2.6
COC(=O)c1ccc(NC(=O)C(C)Oc2ccccc2)cc1 (configuration not stated) | 9.8 | 2.5 | 1.0 | 2.0 | 2.9 | x
COc1cccc(C(=O)N2CCC[C@H]2C(=O)N2CCC[C@H]2C(=O)N(C)Cc2ccccc2)c1 | x | x | -0.1 | -2.1 | x | x
COC(=O)c1ccc(C2=NOC(C)(c3nnc(Cc4ccccc4)o3)C2)cc1 (configuration not stated) | 2.3 | -1.0 | 0.2 | 8.9* | -4.2 | -0.8
O=C(Nc1nnc(-c2ccco2)o1)c1ccc(S(=O)(=O)N2CCCC2)cc1 | -1.8 | 0.3 | 1.5 | 15.6* | -2.5 | -2.2
COc1ccc(C2=Nn3c(nnc3-c3ccccc3C(F)(F)F)SC2)cc1OC1CCOC1 (configuration not stated) | 4.9 | -0.2 | 2.2 | -7.2 | -7.5 | x
CC1(C)CC(=O)C=C(c2ccccc2-c2cccc(C(N)=O)c2)C1=O | x | x | 2.4 | x | x | x
CC(C)=CCC/C(C)=C/CN1C(=O)N(c2ccc(F)cc2)[C@H]2C[C@@H](c3ccccc3)[C@@H](C)[C@@H](C(=O)N3CCOCC3)C[C@H]21 | x | x | 0.6 | x | x | x
FC(F)(F)c1cccc(-c2nc3nc(Cl)c(Cl)nc3[nH]2)c1 | 2.8 | -10.8 | x | 12.0* | -3.3 | -3.6
Fc1ccc(CN2CCN(c3ncc(Cc4ccccc4)cn3)CC2)c(Cl)c1 | x | x | -1.5 | x | x | x
Nc1ncnc2[nH]c(=S)[nH]c12 | x | x | 0.0 | 10.8* | x | 0.8
CCOC(=O)c1c(C)oc2c1C(=O)c1ccccc1C2=O | 10.0 | -0.1 | 0.5 | 3.1 | -15.4 | x
Fc1ccc2nc(-c3ccc(CN4CCC5(CC4)CNc4ccccc45)cc3)c(-c3ccccc3)nc2c1 | x | x | 2.9 | x | x | x
CC1(C(=O)OCC(=O)Nc2cc(S(=O)(=O)N3CCOCC3)ccc2Cl)CC1(Cl)Cl (configuration not stated) | x | x | 0.3 | -1.8 | x | x
COCCCNC(=O)C[C@H]1C[C@@]2(C(=O)OC)C(=C[C@H](C(C)(C)C)O[C@@H]2C)N(CCC2=CCCCC2)C1=O | x | x | -0.4 | x | x | x
CCC(=O)NCCc1c[nH]c2ccccc12 | -2.8 | -0.2 | 0.8 | -4.7 | 4.6 | x
CCN(CC)c1ccc(/C=N/NC(=O)c2ccco2)c(O)c1 | -100.9 | -4.2 | 1.8 | -2.5 | -78.5 | x
O=C(NCC1CCN(C(=O)C(=O)c2cccs2)CC1)c1ccc2c(c1)CCO2 | x | x | 1.3 | x | x | x
CCOC(=O)N1CCN(c2c(F)cc3[nH]c(=S)[nH]c3c2Br)CC1 | -7.9 | -0.3 | 1.2 | 11.9* | -6.6 | -2.5
Cc1cccc(N=c2c([N+](=O)[O-])nn(-c3ccc(Cl)cc3)n2O)c1 | -2.5 | 0.1 | -0.1 | -1.3 | 5.9 | x
N#CC(C#N)=C1C=CC=CN1/C(=C\c1ccccc1)C(=O)c1cccs1 | -1.9 | 0.7 | 1.9 | -3.4 | -2.0 | x
